Results as given in ChEMBL document CHEMBL1124503, “The role of position 4 in angiotensin II antagonism: a structure-activity study” (J Med Chem, 1989).
*1 amine or outer side, *2 acyl side, *3 side chain or, on linkers, in order; H or OH if unused. Where a SMILES comes first, the peptide text is derived from it. [ ]: non-standard residue; d: D form. Phe(4-SO2NH2) = N[C@@H](Cc1ccc(S(N)(=O)=O)cc1)C(=O)O; Phe(4-NO2) = N[C@@H](Cc1ccc([N+](=O)[O-])cc1)C(=O)O; Phe(4-SO3H) = N[C@@H](Cc1ccc(S(=O)(=O)O)cc1)C(=O)O; X2 = CC(=O)NCSc1ccc(C[C@H](N[*:1])C(=O)[*:2])cc1; Phe(4-B(OH)2) = N[C@@H](Cc1ccc(B(O)O)cc1)C(=O)O; Phe(4-Cl) = N[C@@H](Cc1ccc(Cl)cc1)C(=O)O; X1 = O=C([C@H](Cc1ccc(S)cc1)N[*:1])[*:2]; Phe(4-NH2) = Nc1ccc(C[C@H](N)C(=O)O)cc1; Phe(4-F) = N[C@@H](Cc1ccc(F)cc1)C(=O)O; Sar = CNCC(=O)O

What was measured:
[1] = tested on: Angiotensin II receptor (Oryctolagus cuniculus); test: Angiotensin II-like agonist activity, measured in the in vitro rabbit aorta strip assay
[2] = species on record: Oryctolagus cuniculus; test: Antagonist activity pA2, was measured in the in vitro rabbit aorta strip assay; format: functional; details: read-out: pA2 (converted)
How it was run: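 Isolated rabbit aorta strip (method of Rioux et al.); pA2 against the ANG II dose-response curve, determined at low antagonist doses within the competitive-inhibition range.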

[3] = tested on: Rattus norvegicus; test: Residual ANG II-like antagonist activity, ID50 was measured in vivo, in the rat blood pressure assay; format: functional
[4] = molecular target: Angiotensin II receptor (Rattus norvegicus) (UniProt P29089+P25095+P35351); test: In vivo blood pressure increase produced by a 1 ug bolus i.v.; format: functional, organism-based
How it was run: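 Rat blood pressure assay (Regoli et al.); agonist activity read as the mmHg rise in blood pressure after a 1 μg intravenous bolus of compound.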

[5] = species on record: Rattus norvegicus; test: Antagonist activity pA2, was measured in the in vitro rat uterus strip assay; format: functional; details: read-out: pA2 (converted)

Activity [1] [%]	Compound	Kb [2] [nM]	ID50 [3] [ng min-1 rat-1]	Blood pressure [4] [mmHg]	Kb [5] [nM]
0	CC[C@H](C)[C@H](NC(=O)[C@@H]1CCCN1C(=O)[C@H](Cc1c[nH]cn1)NC(=O)[C@@H](NC(=O)[C@H](Cc1ccc([N+](=O)[O-])cc1)NC(=O)[C@@H](NC(=O)[C@H](CCCN=C(N)N)NC(=O)CNC)C(C)C)[C@@H](C)CC)C(=O)O (H-[Sar]RV[Phe(4-NO2)]IHPI-OH)	79.4		5	
0	CC[C@H](C)[C@H](NC(=O)[C@@H]1CCCN1C(=O)[C@H](Cc1c[nH]cn1)NC(=O)[C@@H](NC(=O)[C@H](Cc1ccccc1)NC(=O)[C@@H](NC(=O)[C@H](CCCN=C(N)N)NC(=O)CNC)C(C)C)[C@@H](C)CC)C(=O)O (H-[Sar]RVFIHPI-OH)	3.16	80	2.7	
0	CC[C@H](C)[C@H](NC(=O)[C@@H]1CCCN1C(=O)[C@H](Cc1c[nH]cn1)NC(=O)[C@@H](NC(=O)[C@H](Cc1ccc(F)cc1)NC(=O)[C@@H](NC(=O)[C@H](CCCN=C(N)N)NC(=O)CNC)C(C)C)[C@@H](C)CC)C(=O)O (H-[Sar]RV[Phe(4-F)]IHPI-OH)	158	750	0	
22	CC[C@H](C)[C@H](NC(=O)[C@H](Cc1ccccc1)NC(=O)[C@@H](NC(=O)[C@H](CCCN=C(N)N)NC(=O)CNC)C(C)C)C(=O)N[C@@H](Cc1c[nH]cn1)C(=O)N1CCC[C@H]1C(=O)N[C@@H](Cc1ccccc1)C(=O)O (H-[Sar]RVFIHPF-OH)	12.6			
9	CC[C@H](C)[C@H](NC(=O)[C@H](Cc1ccc(SCNC(C)=O)cc1)NC(=O)[C@@H](NC(=O)[C@H](CCCN=C(N)N)NC(=O)CNC)C(C)C)C(=O)N[C@@H](Cc1c[nH]cn1)C(=O)N1CCC[C@H]1C(=O)N[C@@H](Cc1ccccc1)C(=O)O (H-[Sar]RV[X2]IHPF-OH)	8.13			
0.1	CCOc1ccc(C[C@H](NC(=O)[C@@H](NC(=O)[C@H](CCCN=C(N)N)NC(=O)CNC)C(C)C)C(=O)N[C@H](C(=O)N[C@@H](Cc2c[nH]cn2)C(=O)N2CCC[C@H]2C(=O)N[C@@H](Cc2ccccc2)C(=O)O)[C@@H](C)CC)cc1		150	2.5	> 1000
0	CCOc1ccc(C[C@H](NC(=O)[C@@H](NC(=O)[C@H](CCCN=C(N)N)NC(=O)CNC)C(C)C)C(=O)N[C@H](C(=O)N[C@@H](Cc2c[nH]cn2)C(=O)N2CCC[C@H]2C(=O)N[C@H](C(=O)O)[C@@H](C)CC)[C@@H](C)CC)cc1	> 1000	>1000	5	
0.9	CC[C@H](C)[C@H](NC(=O)[C@H](Cc1ccc(S)cc1)NC(=O)[C@@H](NC(=O)[C@H](CCCN=C(N)N)NC(=O)CNC)C(C)C)C(=O)N[C@@H](Cc1c[nH]cn1)C(=O)N1CCC[C@H]1C(=O)N[C@@H](Cc1ccccc1)C(=O)O (H-[Sar]RV[X1]IHPF-OH)	> 1000			
0	CC[C@H](C)[C@H](NC(=O)[C@H](Cc1ccc(S(=O)(=O)O)cc1)NC(=O)[C@@H](NC(=O)[C@H](CCCN=C(N)N)NC(=O)CNC)C(C)C)C(=O)N[C@@H](Cc1c[nH]cn1)C(=O)N1CCC[C@H]1C(=O)N[C@@H](Cc1ccccc1)C(=O)O (H-[Sar]RV[Phe(4-SO3H)]IHPF-OH)	> 1000			
< 0.1	H-DRVYIHPL-OH	1.66			
0	CC[C@H](C)[C@H](NC(=O)[C@H](Cc1ccc(Cl)cc1)NC(=O)[C@@H](NC(=O)[C@H](CCCN=C(N)N)NC(=O)CNC)C(C)C)C(=O)N[C@@H](Cc1c[nH]cn1)C(=O)N1CCC[C@H]1C(=O)N[C@@H](Cc1ccccc1)C(=O)O (H-[Sar]RV[Phe(4-Cl)]IHPF-OH)	31.6	30	5.5	
0	CC[C@H](C)[C@H](NC(=O)[C@@H]1CCCN1C(=O)[C@H](Cc1c[nH]cn1)NC(=O)[C@@H](NC(=O)[C@H](Cc1ccc(B(O)O)cc1)NC(=O)[C@@H](NC(=O)[C@H](CCCN=C(N)N)NC(=O)CNC)C(C)C)[C@@H](C)CC)C(=O)O (H-[Sar]RV[Phe(4-B(OH)2)]IHPI-OH)	2000	500	0	
0	CC[C@H](C)[C@H](NC(=O)[C@H](Cc1ccc(F)cc1)NC(=O)[C@@H](NC(=O)[C@H](CCCN=C(N)N)NC(=O)CNC)C(C)C)C(=O)N[C@@H](Cc1c[nH]cn1)C(=O)N1CCC[C@H]1C(=O)N[C@@H](Cc1ccccc1)C(=O)O	31.6	150	22	
0	CC[C@H](C)[C@H](NC(=O)[C@@H]1CCCN1C(=O)[C@H](Cc1c[nH]cn1)NC(=O)[C@@H](NC(=O)[C@H](Cc1ccc(Cl)cc1)NC(=O)[C@@H](NC(=O)[C@H](CCCN=C(N)N)NC(=O)CNC)C(C)C)[C@@H](C)CC)C(=O)O (H-[Sar]RV[Phe(4-Cl)]IHPI-OH)	> 1000	500	2	

More lines, now with the values behind:

Compound	Activity [1] [%]	Kb [2] [nM]	ID50 [3] [ng min-1 rat-1]	Blood pressure [4] [mmHg]	Kb [5] [nM]
CC[C@H](C)[C@H](NC(=O)[C@H](Cc1ccc(N)cc1)NC(=O)[C@@H](NC(=O)[C@H](CCCN=C(N)N)NC(=O)CNC)C(C)C)C(=O)N[C@@H](Cc1c[nH]cn1)C(=O)N1CCC[C@H]1C(=O)N[C@@H](Cc1ccccc1)C(=O)O (H-[Sar]RV[Phe(4-NH2)]IHPF-OH)	15				
CC[C@H](C)[C@H](NC(=O)[C@H](Cc1ccc(OC)cc1)NC(=O)[C@@H](NC(=O)[C@H](CCCN=C(N)N)NC(=O)CNC)C(C)C)C(=O)N[C@@H](Cc1c[nH]cn1)C(=O)N1CCC[C@H]1C(=O)N[C@@H](Cc1ccccc1)C(=O)O	0	79.4	250	20	
CC[C@H](C)[C@H](NC(=O)[C@H](Cc1ccc(S(N)(=O)=O)cc1)NC(=O)[C@@H](NC(=O)[C@H](CCCN=C(N)N)NC(=O)CNC)C(C)C)C(=O)N[C@@H](Cc1c[nH]cn1)C(=O)N1CCC[C@H]1C(=O)N[C@@H](Cc1ccccc1)C(=O)O (H-[Sar]RV[Phe(4-SO2NH2)]IHPF-OH)	0.9				
CC[C@H](C)[C@H](NC(=O)[C@H](Cc1ccc(O)cc1)NC(=O)[C@@H](NC(=O)[C@H](CCCN=C(N)N)NC(=O)CNC)C(C)C)C(=O)N[C@@H](Cc1c[nH]cn1)C(=O)N1CCC[C@H]1C(=O)N[C@H](Cc1ccc(O)cc1)C(=O)O	0	5.62	20	15	
CC[C@H](C)[C@H](NC(=O)[C@H](Cc1ccc(F)cc1)NC(=O)[C@@H](NC(=O)[C@H](CCCN=C(N)N)NC(=O)CNC)C(C)C)C(=O)N[C@@H](Cc1c[nH]cn1)C(=O)N1CCC[C@H]1C(=O)N[C@H](Cc1ccccc1)C(=O)O	0	141	50	10	
CC[C@H](C)[C@H](NC(=O)[C@H](Cc1ccccc1)NC(=O)[C@@H](NC(=O)[C@H](CCCN=C(N)N)NC(=O)CNC)C(C)C)C(=O)N[C@@H](Cc1c[nH]cn1)C(=O)N1CCC[C@H]1C(=O)N[C@H](Cc1ccc(O)cc1)C(=O)O	0	100	30	5	
CC[C@H](C)[C@H](NC(=O)[C@@H]1CCCN1C(=O)[C@H](Cc1c[nH]cn1)NC(=O)[C@@H](NC(=O)[C@H](Cc1ccc(OC)cc1)NC(=O)[C@@H](NC(=O)[C@H](CCCN=C(N)N)NC(=O)CNC)C(C)C)[C@@H](C)CC)C(=O)O	0	79.4	100	3	
CC[C@H](C)[C@H](NC(=O)[C@H](Cc1ccc(O)cc1)NC(=O)[C@@H](NC(=O)[C@H](CCCN=C(N)N)NC(=O)CNC)C(C)C)C(=O)N[C@@H](Cc1c[nH]cn1)C(=O)N1CCC[C@H]1C(=O)N[C@H](Cc1ccccc1)C(=O)O		1	12.5	10	
CC[C@H](C)[C@H](NC(=O)C1CCCN1C(=O)[C@H](Cc1c[nH]cn1)NC(=O)[C@@H](NC(=O)[C@H](Cc1ccc(O)cc1)NC(=O)[C@@H](NC(=O)[C@H](CCCN=C(N)N)NC(=O)CNC)C(C)C)[C@@H](C)CC)C(=O)O (single isomer, unassigned)		0.794	10	10	
CC[C@H](C)[C@H](NC(=O)[C@H](Cc1ccc(F)cc1)NC(=O)[C@@H](NC(=O)[C@H](CCCN=C(N)N)NC(=O)[C@@H](N)CC(=O)O)C(C)C)C(=O)N[C@@H](Cc1c[nH]cn1)C(=O)N1CCC[C@H]1C(=O)N[C@@H](Cc1ccccc1)C(=O)O (H-DRV[Phe(4-F)]IHPF-OH)					501
CC[C@H](C)[C@H](NC(=O)[C@H](Cc1ccc(O)cc1)NC(=O)[C@@H](NC(=O)[C@H](CCCN=C(N)N)NC(=O)CNC)C(C)C)C(=O)N[C@@H](Cc1c[nH]cn1)C(=O)N1CCC[C@H]1C(=O)N[C@@H](Cc1ccccc1)C(=O)O				50	
H-DRVFIHPY-OH					240
CC[C@H](C)[C@H](NC(=O)[C@@H]1CCCN1C(=O)[C@H](Cc1c[nH]cn1)NC(=O)[C@@H](NC(=O)[C@H](Cc1ccc(O)cc1)NC(=O)[C@@H](NC(=O)[C@H](CCCN=C(N)N)NC(=O)[C@@H](N)CC(=O)O)C(C)C)[C@@H](C)CC)C(=O)O					5.01
CC[C@H](C)[C@H](NC(=O)[C@H](Cc1ccccc1)NC(=O)[C@@H](NC(=O)[C@H](CCCN=C(N)N)NC(=O)CNC)C(C)C)C(=O)N[C@@H](Cc1c[nH]cn1)C(=O)N1CCC[C@H]1C(=O)N[C@@H](Cc1ccc(O)cc1)C(=O)O	0	31.6	50	5.5	
CC[C@H](C)[C@H](NC(=O)[C@H](Cc1ccc(B(O)O)cc1)NC(=O)[C@@H](NC(=O)[C@H](CCCN=C(N)N)NC(=O)CNC)C(C)C)C(=O)N[C@@H](Cc1c[nH]cn1)C(=O)N1CCC[C@H]1C(=O)N[C@@H](Cc1ccccc1)C(=O)O (H-[Sar]RV[Phe(4-B(OH)2)]IHPF-OH)	10				
H-DRVYIHPC-OH					6.03
